Here are results for 18 molecules from ChEMBL document CHEMBL3120153, “Novel Quinoline-Based P2-P4 Macrocyclic Derivatives As Pan-Genotypic HCV NS3/4a Protease Inhibitors” (ACS Med Chem Lett, 2014).

Data set [1] has as its target NS3 protease (Hepatitis C virus subtype 1b, UniProt Q0ZMF1, A156V). As to the kind of experiment: Inhibition of Hepatitis C virus genotype 1b NS3/4A protease A156V mutant assessed as substrate cleavage using Ac-C(Eu)DDMEEAbu(COO)ASK(QSY7)-amide as substrate incubated for 30 mins prior to substrate addition by time-resolved fluorescence assay.
The target in data set [2] is NS3 protease (Hepatitis C virus subtype 1b, UniProt Q0ZMF1, A156T). As to the kind of experiment: Inhibition of Hepatitis C virus genotype 1b NS3/4A protease A156T mutant assessed as substrate cleavage using Ac-C(Eu)DDMEEAbu(COO)ASK(QSY7)-amide as substrate incubated for 30 mins prior to substrate addition by time-resolved fluorescence assay.
The target of data set [3] is NS3 protease (Hepatitis C virus subtype 1b, UniProt Q0ZMF1, D168Y). The data set can be described thus: Inhibition of Hepatitis C virus genotype 1b NS3/4A protease D168Y mutant assessed as substrate cleavage using Ac-C(Eu)DDMEEAbu(COO)ASK(QSY7)-amide as substrate incubated for 30 mins prior to substrate addition by time-resolved fluorescence assay.
Data set [4] addresses NS3 protease (Hepatitis C virus subtype 1b, UniProt Q0ZMF1, R155K). The data set can be described thus: Inhibition of Hepatitis C virus genotype 1b NS3/4A protease R155K mutant assessed as substrate cleavage using Ac-C(Eu)DDMEEAbu(COO)ASK(QSY7)-amide as substrate incubated for 30 mins prior to substrate addition by time-resolved fluorescence assay.
Data set [5] is described as follows: Inhibition of Hepatitis C virus genotype 1b NS3/4A protease assessed as substrate cleavage using Ac-C(Eu)DDMEEAbu(COO)ASK(QSY7)-amide as substrate incubated for 30 mins prior to substrate addition by time-resolved fluorescence assay. Further details: species or system Hepatitis C virus subtype 1b.
Data set [6] is described as follows: Inhibition of Hepatitis C virus genotype 3a NS3/4A protease assessed as substrate cleavage using Ac-C(Eu)DDMEEAbu(COO)ASK(QSY7)-amide as substrate incubated for 30 mins prior to substrate addition by time-resolved fluorescence assay. More on the design: species or system Hepatitis C virus subtype 3a.
A short description of data set [7]: AUC in rat at 5 mg/kg, po. Further details: dose 5 mg/kg, route oral. It counts as ADME, organism-based. The settings on record: plasma. In a few lines:
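Rats were dosed orally at 5 mg/kg, with the compound given in methyl cellulose vehicle.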

As a reminder, the IC50 is the concentration that inhibits the measured activity by half. Regarding `C=C[C@@H]1C[C@]1(NC(=O)[C@@H]1C[C@@H]2CN1C(=O)[C@H](C1CCCCC1)NC(=O)O[C@@H]1C[C@H]1CCCCCc1c(nc3ccccc3c1OCCCNC1CC(F)(F)C1)O2)C(=O)NS(=O)(=O)C1(C)CC1`, the IC50 in data set [1] stood at 0.38 nM; in data set [2] it was 0.53 nM; in data set [3], 0.32 nM; in data set [4] it was 0.18 nM; in data set [5], 0.01 nM; in data set [6], 2 nM.
On to `C=C[C@@H]1C[C@]1(NC(=O)[C@@H]1C[C@@H]2CN1C(=O)[C@H](C1CCCCC1)NC(=O)O[C@@H]1C[C@H]1CCCCCc1c(nc3ccccc3c1OC1CCN(CCF)CC1)O2)C(=O)NS(=O)(=O)C1(C)CC1`, for which the IC50 in data set [1] turned out to be 1.67 nM; in data set [2], 2.15 nM; in data set [3] it was 1.3 nM; in data set [4] it was 0.13 nM; in data set [5] it was 0.01 nM; in data set [6], 2.13 nM.
Consider `C=C[C@@H]1C[C@]1(NC(=O)[C@@H]1C[C@@H]2CN1C(=O)[C@H](C(C)(C)C)NC(=O)O[C@@H]1C[C@H]1CCCCCc1c(nc3ccccc3c1O[C@@H]1C[C@H]3CC[C@@H](C1)N3CCOC)O2)C(=O)NS(=O)(=O)C1(C)CC1`, for which the IC50 in data set [1] stood at 0.86 nM; in data set [2], 1.25 nM; in data set [3] it was 1.45 nM; in data set [4], 0.28 nM; in data set [5], 0.02 nM; in data set [6] it was 4.7 nM.
For the molecule `C=C[C@@H]1C[C@]1(NC(=O)[C@@H]1C[C@@H]2CN1C(=O)[C@H](C1CCCCC1)NC(=O)O[C@@H]1C[C@H]1CCCCCc1c(nc3ccccc3c1OCCCNC1CCC1)O2)C(=O)NS(=O)(=O)C1(C)CC1`, the 50% inhibitory concentration (IC50) in data set [1] is 0.3 nM; in data set [2] it was 0.4 nM; in data set [3], 0.3 nM; in data set [4], 0.1 nM; in data set [5] it was 0.02 nM; in data set [6] it was 1.2 nM.
With `C=C[C@@H]1C[C@]1(NC(=O)[C@@H]1C[C@@H]2CN1C(=O)[C@H](C1CCCCC1)NC(=O)O[C@@H]1C[C@H]1CCCCCc1c(nc3ccccc3c1OCCCN1CCOCC1)O2)C(=O)NS(=O)(=O)C1(C)CC1`, the IC50 in data set [1] was 0.98 nM; in data set [2], 3.09 nM; in data set [3], 1.01 nM; in data set [4], 0.27 nM; in data set [5], 0.01 nM; in data set [6] it was 1.9 nM.
Consider `C=C[C@@H]1C[C@]1(NC(=O)[C@@H]1C[C@@H]2CN1C(=O)[C@H](C1CCCCC1)NC(=O)O[C@@H]1C[C@H]1CCCCCc1c(nc3ccccc3c1OC1CCN(C(=O)OC(C)(C)C)CC1)O2)C(=O)NS(=O)(=O)C1(C)CC1`, for which the IC50 in data set [1] was 14.5 nM; in data set [2], 21.1 nM; in data set [3], 13.5 nM; in data set [4], 1.31 nM; in data set [5] it was 0.16 nM; in data set [6], 191 nM.
On to `C=C[C@@H]1C[C@]1(NC(=O)[C@@H]1C[C@@H]2CN1C(=O)[C@H](C1CCCCC1)NC(=O)O[C@@H]1C[C@H]1CCCCCc1c(nc3ccccc3c1OC1CCN(CC(F)(F)F)CC1)O2)C(=O)NS(=O)(=O)C1(C)CC1`, for which the IC50 stood at 27.2 nM in data set [1]; 26.1 nM in data set [2]; 12.9 nM in data set [3]; 3.4 nM in data set [4]; 0.4 nM in data set [5]; 104 nM in data set [6].
For the molecule `C=C[C@@H]1C[C@]1(NC(=O)[C@@H]1C[C@@H]2CN1C(=O)[C@H](C1CCCCC1)NC(=O)O[C@@H]1C[C@H]1CCCCCc1c(nc3ccccc3c1OC1CCN(CCS(C)(=O)=O)CC1)O2)C(=O)NS(=O)(=O)C1(C)CC1`, the half-inhibitory concentration (IC50) amounted to 3.76 nM in data set [1]; 5.21 nM in data set [2]; 2.1 nM in data set [3]; 0.21 nM in data set [4]; 0.02 nM in data set [5]; 5.18 nM in data set [6].
With `C=C[C@@H]1C[C@]1(NC(=O)[C@@H]1C[C@@H]2CN1C(=O)[C@H](C1CCCCC1)NC(=O)O[C@@H]1C[C@H]1CCCCCc1c(nc3ccccc3c1OC1CCN(CCOC(F)(F)F)CC1)O2)C(=O)NS(=O)(=O)C1(C)CC1`, the IC50 in data set [1] turned out to be 1.58 nM; in data set [2], 1.32 nM; in data set [3], 0.48 nM; in data set [4], 0.15 nM; in data set [5], 0.15 nM; in data set [6], 1.22 nM.
Take `C=C[C@@H]1C[C@]1(NC(=O)[C@@H]1C[C@@H]2CN1C(=O)[C@H](C1CCCCC1)NC(=O)O[C@@H]1C[C@H]1CCCCCc1c(nc3ccccc3c1O[C@H]1C[C@H]3CC[C@@H](C1)N3CCOC)O2)C(=O)NS(=O)(=O)C1(C)CC1`: the IC50 in data set [1] was 0.36 nM; in data set [2], 0.35 nM; in data set [3] it was 0.19 nM; in data set [4] it was 0.05 nM; in data set [5], 0.02 nM; in data set [6], 0.28 nM.
In general, AUC refers to the area under the concentration-time curve, a measure of exposure. `C=C[C@@H]1C[C@]1(NC(=O)[C@@H]1C[C@@H]2CN1C(=O)[C@H](C1CCCCC1)NC(=O)O[C@@H]1C[C@H]1CCCCCc1c(nc3ccccc3c1OCCCN1CCN(C)CC1)O2)C(=O)NS(=O)(=O)C1(C)CC1`: the IC50 in data set [1] worked out at 0.26 nM; in data set [2], 0.5 nM; in data set [3] it was 0.38 nM; in data set [4], 0.05 nM; in data set [5] it was 0.01 nM; in data set [6], 1.15 nM. The same molecule came in with an AUC in data set [7] of 0.1 µM·h.
With `C=C[C@@H]1C[C@]1(NC(=O)[C@@H]1C[C@@H]2CN1C(=O)[C@H](C1CCCCC1)NC(=O)O[C@@H]1C[C@H]1CCCCCc1c(nc3ccccc3c1OCCCN1CC(F)(F)C1)O2)C(=O)NS(=O)(=O)C1(C)CC1`, the IC50 in data set [1] stood at 1.3 nM; in data set [2], 3.75 nM; in data set [3] it was 2 nM; in data set [4], 0.5 nM; in data set [5] it was 0.03 nM; in data set [6] it was 7.55 nM.
Take `C=C[C@@H]1C[C@]1(NC(=O)[C@@H]1C[C@@H]2CN1C(=O)[C@H](C1CCCCC1)NC(=O)O[C@@H]1C[C@H]1CCCCCc1c(nc3ccccc3c1O[C@H]1C[C@H]3CC[C@@H](C1)N3)O2)C(=O)NS(=O)(=O)C1(C)CC1`: the 50% inhibitory concentration (IC50) in data set [1] was found to be 0.13 nM; in data set [2] it was 0.08 nM; in data set [3], 0.05 nM; in data set [4], 0.02 nM; in data set [5] it was 0.01 nM; in data set [6] it was 0.11 nM.
Regarding `C=C[C@@H]1C[C@]1(NC(=O)[C@@H]1C[C@@H]2CN1C(=O)[C@H](C1CCCCC1)NC(=O)O[C@@H]1C[C@H]1CCCCCc1c(nc3ccccc3c1OC1CCOCC1)O2)C(=O)NS(=O)(=O)C1(C)CC1`, the IC50 was determined as 3.4 nM in data set [1]; 4.1 nM in data set [2]; 2.07 nM in data set [3]; 0.26 nM in data set [4]; 0.03 nM in data set [5]; 11 nM in data set [6].
Take `C=C[C@@H]1C[C@]1(NC(=O)[C@@H]1C[C@@H]2CN1C(=O)[C@H](C(C)(C)C)NC(=O)O[C@@H]1C[C@H]1CCCCCc1c(nc3ccccc3c1O[C@H]1C[C@H]3CC[C@@H](C1)N3CCOC)O2)C(=O)NS(=O)(=O)C1(C)CC1`: the half-maximal inhibitory concentration (IC50) in data set [1] came to 0.71 nM; in data set [2], 0.48 nM; in data set [3], 0.06 nM; in data set [4], 0.02 nM; in data set [5], 0.01 nM; in data set [6], 0.14 nM.
`C=C[C@@H]1C[C@]1(NC(=O)[C@@H]1C[C@@H]2CN1C(=O)[C@H](C1CCCCC1)NC(=O)O[C@@H]1C[C@H]1CCCCCc1c(nc3ccccc3c1OCCCN1CC(F)C1)O2)C(=O)NS(=O)(=O)C1(C)CC1`: the IC50 in data set [1] was determined as 0.97 nM; in data set [2], 1.95 nM; in data set [3], 0.79 nM; in data set [4], 0.16 nM; in data set [5] it was 0.02 nM; in data set [6], 4.45 nM.
Turning to `C=C[C@@H]1C[C@]1(NC(=O)[C@@H]1C[C@@H]2CN1C(=O)[C@H](C(C)(C)C)NC(=O)O[C@@H]1C[C@H]1CCCCCc1c(nc3ccccc3c1O[C@@H]1C[C@H]3CC[C@@H](C1)N3CC)O2)C(=O)NS(=O)(=O)C1(C)CC1`, the IC50 in data set [1] stood at 0.41 nM; in data set [2], 0.46 nM; in data set [3], 0.57 nM; in data set [4], 0.12 nM; in data set [5] it was 0.02 nM; in data set [6] it was 1.2 nM.
With `C=C[C@@H]1C[C@]1(NC(=O)[C@@H]1C[C@@H]2CN1C(=O)[C@H](C1CCCCC1)NC(=O)O[C@@H]1C[C@H]1CCCCCc1c(nc3ccccc3c1OC1CCN(CCOC)CC1)O2)C(=O)NS(=O)(=O)C1(C)CC1`, the IC50 in data set [1] worked out at 1.46 nM; in data set [2], 1.96 nM; in data set [3] it was 0.15 nM; in data set [4] it was 0.18 nM; in data set [5], 0.02 nM; in data set [6] it was 1.32 nM.
